Data published in ChEMBL document CHEMBL3351692, “Discovery and optimization of 1,3,5-trisubstituted pyrazolines as potent and highly selective allosteric inhibitors of protein kinase C-ζ” (J Med Chem, 2014).
Activity calls are given as the source filed them. The calls are words filed in the database; no cut-off is given here.

Legend:
[1] = system: RAW264.7; test: Cytotoxicity against mouse RAW264.7 cells assessed as living cells at 7.5 uM by MTT assay; assay type: cell-based; details: raw264.7, 7.5 µM
Summary of the method: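 RAW 264.7 macrophages: MTT viability assay run in parallel with each nitrite (Griess) experiment, same cell line and same compound treatment conditions.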

[2] = target: T1, Protein kinase C iota type (Homo sapiens) (UniProt P41743); test: Inhibition of PKCiota (unknown origin) at 20 uM
T1 sequence (whole entry): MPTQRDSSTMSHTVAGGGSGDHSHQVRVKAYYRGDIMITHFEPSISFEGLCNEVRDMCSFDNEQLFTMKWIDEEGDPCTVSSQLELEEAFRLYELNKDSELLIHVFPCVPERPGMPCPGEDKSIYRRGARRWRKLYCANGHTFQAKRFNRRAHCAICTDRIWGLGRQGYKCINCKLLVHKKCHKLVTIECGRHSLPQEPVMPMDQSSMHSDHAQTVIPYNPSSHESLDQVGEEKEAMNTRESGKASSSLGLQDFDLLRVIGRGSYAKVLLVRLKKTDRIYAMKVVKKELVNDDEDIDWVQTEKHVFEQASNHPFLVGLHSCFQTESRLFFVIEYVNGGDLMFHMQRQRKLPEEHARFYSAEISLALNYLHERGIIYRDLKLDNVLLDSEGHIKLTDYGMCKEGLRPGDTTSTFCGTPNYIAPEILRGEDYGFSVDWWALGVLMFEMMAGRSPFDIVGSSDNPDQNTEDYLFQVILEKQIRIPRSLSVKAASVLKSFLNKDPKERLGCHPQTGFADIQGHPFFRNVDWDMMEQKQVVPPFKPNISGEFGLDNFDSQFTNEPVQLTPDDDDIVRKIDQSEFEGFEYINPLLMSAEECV
Summary of the method: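 Cell-free radiometric kinase assay with purified recombinant PKCι under conditions similar to the PKCζ assay. Reaction mixtures preincubated 4 min at 37 °C, then phosphorylation started with γ32P-ATP/Mg2+. Mean of at least two experiments.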

[3] = target: Protein kinase C zeta type (Homo sapiens, UniProt Q05513, V297L); test: Inhibition of PKCzeta val297leu mutant (unknown origin) assessed as phosphorylation reaction after 4 mins incubation by cell-free assay
[4] = organism: Homo sapiens; test: Ratio of IC50 for PKCzeta val297leu mutant (unknown origin) to IC50 for wild type PKCzeta (unknown origin)
Summary of the method: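 Cell-free radiometric assay with purified recombinant full-length PKCζ wild type or PIF-pocket V297L mutant. Enzyme present at 0.2 μM. 4 min preincubation at 37 °C, reaction started with γ32P-ATP/Mg2+. IC50 values are means of at least two experiments.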

[5] = target: T2, Protein kinase C zeta type (Homo sapiens, UniProt Q05513); test: Inhibition of human PKCzeta assessed as phosphorylation reaction after 4 mins incubation by cell-free assay
T2 sequence (Q05513 whole entry): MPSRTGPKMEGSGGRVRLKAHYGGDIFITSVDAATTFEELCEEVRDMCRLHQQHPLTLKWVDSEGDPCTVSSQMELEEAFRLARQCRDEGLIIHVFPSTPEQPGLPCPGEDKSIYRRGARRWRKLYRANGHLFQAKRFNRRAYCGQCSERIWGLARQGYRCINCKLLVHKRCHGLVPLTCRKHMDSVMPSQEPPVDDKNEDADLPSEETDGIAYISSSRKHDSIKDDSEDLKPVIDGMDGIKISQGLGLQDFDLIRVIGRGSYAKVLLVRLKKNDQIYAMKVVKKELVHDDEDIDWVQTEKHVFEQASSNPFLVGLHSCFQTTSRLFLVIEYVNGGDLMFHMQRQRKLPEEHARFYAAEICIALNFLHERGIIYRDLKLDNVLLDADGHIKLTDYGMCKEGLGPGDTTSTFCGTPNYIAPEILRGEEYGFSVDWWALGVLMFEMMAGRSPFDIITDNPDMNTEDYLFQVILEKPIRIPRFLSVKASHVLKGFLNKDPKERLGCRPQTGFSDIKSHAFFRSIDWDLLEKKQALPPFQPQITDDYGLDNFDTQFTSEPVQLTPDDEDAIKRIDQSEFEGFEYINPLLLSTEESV

[6] = target: T2, Protein kinase C zeta type; test: Inhibition of PKCzeta in human U937 cells assessed as inhibition of TNFalpha-induced NF-kappaB activation by reporter gene assay; assay type: cell-based, U-937
[7] = target: T3, Nitric oxide synthase, inducible (Mus musculus) (UniProt P29477); test: Inhibition of iNOS induction in mouse RAW264.7 cells assessed as NO production at 7.5 uM; assay type: cell-based
T3 sequence (whole entry): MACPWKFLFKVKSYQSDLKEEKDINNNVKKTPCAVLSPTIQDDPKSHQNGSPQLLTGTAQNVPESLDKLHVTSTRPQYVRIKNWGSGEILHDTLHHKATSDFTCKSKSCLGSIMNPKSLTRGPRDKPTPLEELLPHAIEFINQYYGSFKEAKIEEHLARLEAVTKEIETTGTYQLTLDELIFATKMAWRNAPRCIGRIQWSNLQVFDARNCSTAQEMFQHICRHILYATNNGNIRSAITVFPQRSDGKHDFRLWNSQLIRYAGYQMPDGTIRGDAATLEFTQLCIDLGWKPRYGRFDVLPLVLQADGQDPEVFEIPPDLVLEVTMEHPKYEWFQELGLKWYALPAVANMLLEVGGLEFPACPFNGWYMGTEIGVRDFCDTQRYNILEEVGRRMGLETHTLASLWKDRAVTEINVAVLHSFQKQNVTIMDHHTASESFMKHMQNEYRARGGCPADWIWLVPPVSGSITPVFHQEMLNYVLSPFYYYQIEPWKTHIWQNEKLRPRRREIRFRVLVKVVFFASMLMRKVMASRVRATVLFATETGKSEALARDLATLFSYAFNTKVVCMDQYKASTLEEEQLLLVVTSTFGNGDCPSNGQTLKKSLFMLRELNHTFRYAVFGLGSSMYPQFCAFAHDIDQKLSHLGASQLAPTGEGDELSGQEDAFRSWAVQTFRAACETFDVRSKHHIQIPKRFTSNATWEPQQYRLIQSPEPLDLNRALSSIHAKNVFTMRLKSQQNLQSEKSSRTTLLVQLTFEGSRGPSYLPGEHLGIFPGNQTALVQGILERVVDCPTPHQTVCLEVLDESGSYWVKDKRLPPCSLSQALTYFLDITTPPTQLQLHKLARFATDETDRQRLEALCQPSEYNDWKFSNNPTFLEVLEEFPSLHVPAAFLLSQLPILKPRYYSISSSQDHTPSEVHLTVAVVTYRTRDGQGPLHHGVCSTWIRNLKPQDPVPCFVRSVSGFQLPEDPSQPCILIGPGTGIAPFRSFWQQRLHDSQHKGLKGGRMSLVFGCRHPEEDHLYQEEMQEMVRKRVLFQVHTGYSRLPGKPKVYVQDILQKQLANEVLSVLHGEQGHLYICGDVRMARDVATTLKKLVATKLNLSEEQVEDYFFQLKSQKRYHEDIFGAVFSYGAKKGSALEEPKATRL
Summary of the method: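 RAW 264.7 cells seeded at 8 × 10⁴ per well in DMEM/10% FBS and grown 2 days. Then exposed to LPS with compound or DMSO for 20 h. Supernatant nitrite measured by Griess reaction (sulfanilamide/NED) at 550 nm minus 620 nm background, quantified against a sodium nitrite standard curve. At least four experiments in triplicate.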

[8] = target: Protein kinase C beta type (Homo sapiens) (UniProt P05771); test: Inhibition of human PKCbeta2 at 10 uM relative to control
[9] = target: T4, Protein kinase C zeta type (Homo sapiens) (UniProt Q05513); test: Inhibition of PKCzeta in serum-starved human U937 cells assessed as inhibition of TNFalpha-stimulated activation loop phosphorylation at 2.5 to 5 uM by immunoblotting analysis; assay type: cell-based; details: U-937
T4 sequence (whole entry): T2 sequence (Q05513 whole entry)
Summary of the method: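 U937 cells in RPMI/10% FBS, serum-starved 24 h, treated with compound or DMSO for 1 h, then TNFα 50 ng/mL for 30 min. Whole-cell lysates separated by SDS–PAGE (10% gel) and immunoblotted for phospho-PKCζ/λ (Thr410/403), with β-actin as loading control. Near-infrared detection. Two separate experiments.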

[10] = target: T4, Protein kinase C zeta type (Homo sapiens); test: Inhibition of PKCzeta (unknown origin) expressed in HEK293 cells assessed as reduction in specific activity at 2 to 5 uM for 6 hrs after 30 mins IGF-I stimulation by in serum free medium; assay type: cell-based
Summary of the method: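 HEK293 cells transfected at 80% confluency with GST-PKCζ wild-type or V297L mutant plasmids. Next day switched to DMEM with 0.1% FCS and compound or DMSO for 6 h, then IGF-I 50 ng/mL final for 30 min at 37 °C. Lysed; GST-PKCζ pulled down on glutathione beads and eluted. 50 ng per reaction assayed for kinase activity with myelin basic protein as substrate. Triplicate treatments, two independent experiments.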

[11] = target: Serine/threonine-protein kinase TBK1 (Homo sapiens) (UniProt Q9UHD2); test: Inhibition of human TBK1 at 10 uM relative to control
[12] = target: Inhibitor of nuclear factor kappa-B kinase subunit beta (Homo sapiens) (UniProt O14920); test: Inhibition of human IKKbeta at 10 uM relative to control
[13] = target: Mitogen-activated protein kinase 14 (Homo sapiens) (UniProt Q16539); test: Inhibition of human p38alpha MAPK at 10 uM relative to control
[14] = target: Receptor-interacting serine/threonine-protein kinase 2 (Homo sapiens) (UniProt O43353); test: Inhibition of human RIPK2 at 10 uM relative to control
[15] = target: Mitogen-activated protein kinase kinase kinase 7 (Homo sapiens) (UniProt O43318); test: Inhibition of human TAK1 at 10 uM relative to control
Sequence of Mitogen-activated protein kinase kinase kinase 7 (Homo sapiens) (O43318 whole entry): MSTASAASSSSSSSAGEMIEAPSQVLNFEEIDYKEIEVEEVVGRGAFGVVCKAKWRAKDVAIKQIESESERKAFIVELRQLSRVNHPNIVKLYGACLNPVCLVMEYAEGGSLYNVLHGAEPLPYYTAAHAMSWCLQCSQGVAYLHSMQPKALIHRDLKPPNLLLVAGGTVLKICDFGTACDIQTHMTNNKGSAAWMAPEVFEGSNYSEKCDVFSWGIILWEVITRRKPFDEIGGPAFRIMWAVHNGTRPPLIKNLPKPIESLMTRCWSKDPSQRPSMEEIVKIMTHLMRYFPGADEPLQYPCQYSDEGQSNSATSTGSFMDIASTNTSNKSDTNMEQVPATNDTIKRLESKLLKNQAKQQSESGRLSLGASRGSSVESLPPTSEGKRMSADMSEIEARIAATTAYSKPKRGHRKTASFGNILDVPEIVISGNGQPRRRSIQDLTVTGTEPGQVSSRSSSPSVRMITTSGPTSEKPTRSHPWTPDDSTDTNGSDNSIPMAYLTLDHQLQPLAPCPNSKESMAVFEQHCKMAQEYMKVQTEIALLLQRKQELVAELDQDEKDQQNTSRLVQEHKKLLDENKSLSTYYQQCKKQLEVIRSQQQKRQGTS

Sequence of Protein kinase C zeta type (Homo sapiens, UniProt Q05513, V297L) (Q05513 whole entry V297L): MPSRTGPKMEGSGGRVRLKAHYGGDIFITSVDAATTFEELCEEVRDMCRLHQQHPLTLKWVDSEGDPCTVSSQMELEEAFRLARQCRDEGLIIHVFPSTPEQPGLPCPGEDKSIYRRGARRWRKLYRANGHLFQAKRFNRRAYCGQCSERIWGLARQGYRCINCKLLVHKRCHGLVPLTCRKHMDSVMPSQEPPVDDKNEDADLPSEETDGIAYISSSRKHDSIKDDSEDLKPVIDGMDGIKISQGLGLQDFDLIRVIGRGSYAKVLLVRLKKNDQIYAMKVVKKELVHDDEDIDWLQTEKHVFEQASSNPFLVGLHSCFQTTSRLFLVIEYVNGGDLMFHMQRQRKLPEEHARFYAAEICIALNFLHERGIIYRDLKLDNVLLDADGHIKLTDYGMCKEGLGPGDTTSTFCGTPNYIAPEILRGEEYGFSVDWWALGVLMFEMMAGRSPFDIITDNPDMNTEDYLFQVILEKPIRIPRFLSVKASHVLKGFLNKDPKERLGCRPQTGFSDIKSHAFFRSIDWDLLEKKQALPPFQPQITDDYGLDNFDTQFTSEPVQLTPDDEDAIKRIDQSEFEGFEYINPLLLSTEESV
Sequence of Protein kinase C beta type (Homo sapiens) (P05771 2-671 limits assumed): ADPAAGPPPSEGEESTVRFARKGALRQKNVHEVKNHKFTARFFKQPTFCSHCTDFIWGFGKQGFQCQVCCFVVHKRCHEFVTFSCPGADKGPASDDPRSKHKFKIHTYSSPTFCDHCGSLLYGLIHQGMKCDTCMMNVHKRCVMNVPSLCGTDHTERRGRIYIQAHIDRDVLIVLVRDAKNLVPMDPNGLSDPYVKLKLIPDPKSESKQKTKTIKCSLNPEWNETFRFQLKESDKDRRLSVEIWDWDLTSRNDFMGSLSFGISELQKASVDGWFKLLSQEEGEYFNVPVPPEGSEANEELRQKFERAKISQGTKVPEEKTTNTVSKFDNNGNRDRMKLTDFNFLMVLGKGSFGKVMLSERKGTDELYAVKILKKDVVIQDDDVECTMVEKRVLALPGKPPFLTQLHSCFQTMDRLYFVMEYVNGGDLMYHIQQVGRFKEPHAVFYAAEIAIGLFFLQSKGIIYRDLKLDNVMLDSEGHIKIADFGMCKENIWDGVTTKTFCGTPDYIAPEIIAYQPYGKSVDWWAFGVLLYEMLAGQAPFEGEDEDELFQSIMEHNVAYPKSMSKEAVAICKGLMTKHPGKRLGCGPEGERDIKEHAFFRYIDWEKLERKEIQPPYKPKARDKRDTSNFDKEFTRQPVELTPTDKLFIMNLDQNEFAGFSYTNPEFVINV
Sequence of Receptor-interacting serine/threonine-protein kinase 2 (Homo sapiens) (O43353 whole entry): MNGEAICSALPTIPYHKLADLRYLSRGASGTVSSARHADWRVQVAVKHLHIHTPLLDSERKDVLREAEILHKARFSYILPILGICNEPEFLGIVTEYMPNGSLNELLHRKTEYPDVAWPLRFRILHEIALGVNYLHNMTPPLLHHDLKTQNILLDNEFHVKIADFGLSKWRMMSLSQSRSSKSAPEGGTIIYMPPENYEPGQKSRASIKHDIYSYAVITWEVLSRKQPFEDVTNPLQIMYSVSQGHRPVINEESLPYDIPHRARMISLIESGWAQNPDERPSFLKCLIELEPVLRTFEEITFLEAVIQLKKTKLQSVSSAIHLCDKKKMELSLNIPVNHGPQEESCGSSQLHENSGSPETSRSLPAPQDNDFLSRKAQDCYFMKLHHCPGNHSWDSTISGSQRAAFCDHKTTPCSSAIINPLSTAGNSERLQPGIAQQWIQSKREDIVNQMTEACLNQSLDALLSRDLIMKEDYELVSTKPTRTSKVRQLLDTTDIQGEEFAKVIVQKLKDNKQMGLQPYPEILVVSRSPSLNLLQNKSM
Sequence of Inhibitor of nuclear factor kappa-B kinase subunit beta (Homo sapiens) (O14920 whole entry): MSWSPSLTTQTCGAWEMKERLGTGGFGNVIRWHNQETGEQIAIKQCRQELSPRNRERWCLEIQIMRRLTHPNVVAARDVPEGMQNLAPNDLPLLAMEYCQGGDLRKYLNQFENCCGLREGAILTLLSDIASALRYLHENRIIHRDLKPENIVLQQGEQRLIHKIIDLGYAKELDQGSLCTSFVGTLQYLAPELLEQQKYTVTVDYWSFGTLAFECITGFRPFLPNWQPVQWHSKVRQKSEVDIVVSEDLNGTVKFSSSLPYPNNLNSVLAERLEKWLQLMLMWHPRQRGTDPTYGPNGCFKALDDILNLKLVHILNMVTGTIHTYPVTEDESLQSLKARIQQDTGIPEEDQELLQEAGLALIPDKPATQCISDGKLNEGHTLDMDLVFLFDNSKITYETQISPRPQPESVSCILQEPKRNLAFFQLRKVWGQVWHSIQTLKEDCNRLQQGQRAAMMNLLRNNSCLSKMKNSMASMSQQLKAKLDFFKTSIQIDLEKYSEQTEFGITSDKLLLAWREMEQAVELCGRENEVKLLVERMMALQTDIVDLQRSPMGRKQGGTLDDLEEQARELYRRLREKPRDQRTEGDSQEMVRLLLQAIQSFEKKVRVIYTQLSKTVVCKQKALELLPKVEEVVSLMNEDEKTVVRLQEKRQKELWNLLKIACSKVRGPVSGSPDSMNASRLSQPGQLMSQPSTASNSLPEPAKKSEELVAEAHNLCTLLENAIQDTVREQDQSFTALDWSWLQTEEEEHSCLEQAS
Sequence of Mitogen-activated protein kinase 14 (Homo sapiens) (Q16539 whole entry): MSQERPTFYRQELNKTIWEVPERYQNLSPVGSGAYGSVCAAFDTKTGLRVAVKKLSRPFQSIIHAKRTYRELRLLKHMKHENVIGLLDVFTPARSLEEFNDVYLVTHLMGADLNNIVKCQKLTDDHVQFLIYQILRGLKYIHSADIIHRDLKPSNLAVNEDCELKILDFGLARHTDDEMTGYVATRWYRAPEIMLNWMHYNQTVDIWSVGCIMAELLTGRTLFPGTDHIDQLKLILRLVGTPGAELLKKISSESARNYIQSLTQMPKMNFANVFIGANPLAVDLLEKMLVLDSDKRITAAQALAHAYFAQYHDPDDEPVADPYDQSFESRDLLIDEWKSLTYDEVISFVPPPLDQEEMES
Sequence of Serine/threonine-protein kinase TBK1 (Homo sapiens) (Q9UHD2 whole entry): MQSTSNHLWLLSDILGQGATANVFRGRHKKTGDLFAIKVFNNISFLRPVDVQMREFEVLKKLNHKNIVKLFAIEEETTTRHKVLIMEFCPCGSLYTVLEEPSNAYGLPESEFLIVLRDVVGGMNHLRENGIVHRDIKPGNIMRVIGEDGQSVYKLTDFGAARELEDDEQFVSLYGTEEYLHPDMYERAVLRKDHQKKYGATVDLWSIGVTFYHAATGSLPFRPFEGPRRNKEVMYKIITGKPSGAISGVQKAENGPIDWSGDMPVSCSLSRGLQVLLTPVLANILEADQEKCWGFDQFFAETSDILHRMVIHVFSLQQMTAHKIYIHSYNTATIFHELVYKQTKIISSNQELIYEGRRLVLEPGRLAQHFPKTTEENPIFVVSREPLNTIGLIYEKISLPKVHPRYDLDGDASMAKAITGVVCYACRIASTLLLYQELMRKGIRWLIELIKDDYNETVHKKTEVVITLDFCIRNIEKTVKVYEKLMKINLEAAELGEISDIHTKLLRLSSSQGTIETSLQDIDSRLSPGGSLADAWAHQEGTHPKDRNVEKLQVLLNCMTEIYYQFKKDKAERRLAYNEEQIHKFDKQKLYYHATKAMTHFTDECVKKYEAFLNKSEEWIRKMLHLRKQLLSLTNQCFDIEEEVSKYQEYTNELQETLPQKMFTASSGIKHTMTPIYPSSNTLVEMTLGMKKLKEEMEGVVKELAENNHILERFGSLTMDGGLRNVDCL

SMILES | inhibition [2] [%] | IC50 [5] [µM] | IC50 [6] [µM] | inhibition [7] [%] | Activity [1] | other results
CC(C)(C)C1=NN(c2ccc(Cl)cc2)C(c2ccc(O)c(Cl)c2)C1 (centres undefined) | 0 | 0.7 | 2.9 | – | Non-toxic | IC50 [3]: 14.8 µM; Ratio IC50 [4]: 20.8
Oc1ccc(C2CC(c3cccs3)=NN2c2ccc(C(F)(F)F)cc2)cc1 (centres undefined) | 45.9 | 0.4 | 2.9 | 69 | Non-toxic | –
Cn1cc(C2=C(c3cn(CCCSC(=N)N)c4ccccc34)C(=O)NC2=O)c2ccccc21 | – | – | – | – | – | inhibition [8]: Active; inhibition [9]: inactive; inhibition [10]: inactive
CC(C)(C)C1=NN(c2ccc(F)c(F)c2F)C(c2ccc(O)cc2)C1 (centres undefined) | 7.8 | 0.7 | 3.1 | – | Non-toxic | –
Oc1ccccc1C1=NN(c2cccc(Cl)c2)C(c2ccc(O)c(F)c2F)C1 (centres undefined) | 39.2 | 6.6 | 1.4 | – | Non-toxic | –
CC(C)(C)C1=NN(c2ccccc2)C(c2ccc(O)cc2)C1 (centres undefined) | – | – | – | 32 | Non-toxic | –
CC(C)(C)C1=NN(c2ccc(Cl)cc2)C(c2cccc(O)c2)C1 (centres undefined) | 17.4 | 5.3 | 2 | – | Non-toxic | –
CC(C)(C)C1=NN(c2ccccc2Cl)C(c2ccc(O)cc2)C1 (centres undefined) | – | – | – | 26 | Non-toxic | –
COc1cc(/C=C/C(=O)CC(=O)/C=C/c2ccc(O)c(OC)c2)ccc1O [CURCUMIN] | – | – | – | 97 | Non-toxic | –

Further lines, with some results ahead:

inhibition [2] [%] | IC50 [5] [µM] | IC50 [6] [µM] | inhibition [7] [%] | SMILES | Activity [1] | other results
29.7 | 3.8 | 3.7 | – | CC(C)(C)C1=NN(c2ccc(Cl)cc2)C(c2ccc(O)c(F)c2)C1 (centres undefined) | Non-toxic | –
13.4 | 1.5 | – | – | Oc1ccc(C2CC(c3ccccc3O)=NN2c2ccc(Cl)cc2)cc1 (centres undefined) | Non-toxic | IC50 [3]: 3.1 µM; Ratio IC50 [4]: 2.1
21.4 | 0.5 | – | 65 | Oc1ccc(C2CC(c3cccs3)=NN2c2ccc(Br)cc2)cc1 (centres undefined) | Non-toxic | IC50 [3]: 1 µM; Ratio IC50 [4]: 2
45.2 | 11.1 | 2.5 | – | Oc1ccccc1C1=NN(c2cccc(Cl)c2)C(c2cc(F)c(O)c(F)c2)C1 (centres undefined) | Non-toxic | –
– | – | – | 50 | CC(C)(C)C1=NN(c2ccc(Cl)cc2)C(c2ccc(O)cc2)C1 (centres undefined) | Non-toxic | inhibition [8]: inactive; inhibition [11]: inactive; inhibition [12]: inactive; inhibition [13]: 10%; inhibition [14]: inactive; inhibition [15]: inactive
